From ChEMBL document CHEMBL2021854, “2-Aminopyrimidine based 4-aminoquinoline anti-plasmodial agents. Synthesis, biological activity, structure-activity relationship and mode of action studies” (Eur J Med Chem, 2012)

Legend:
Plasmodium falciparum = test: Antiplasmodial activity chloroquine-sensitive Plasmodium falciparum 3D7 infected in human A+ erythrocytes assessed as inhibition of [3H]-hypoxanthine incorporation after 24 hrs by scintillation counting; format: functional, organism-based
MDCK = test: Cytotoxicity against MDCK cells assessed as cell viability by colorimetric formazan-based MTS assay; design: species or system Canis lupus familiaris; details: dog, mdck
Procedure, shortened: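 Cytotoxicity on MDCK cells; 50% cytotoxic concentration from cell viability measured by colorimetric formazan-based MTS assay.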

[1] = Cytotoxicity against MDCK cells assessed as minimum compound concentration required to causes microscopically detectable alteration of normal cell morphology; format: cell-based, Canis lupus familiaris; details: dog
Procedure, shortened: (§1)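 Confluent, non-proliferating cell cultures were exposed to the compounds. The endpoint was the minimum concentration producing a microscopically detectable alteration of normal cell morphology.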

[2] = Selectivity index, ratio of CC50 for MDCK cells to IC50 for chloroquine-resistant Plasmodium falciparum K1; format: functional
Procedure, shortened: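 Selectivity index computed as MTS-based CC50 on MDCK cells divided by IC50 against P. falciparum K1.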

[3] = Cytotoxicity against african green monkey Vero cells assessed as minimum compound concentration required to causes microscopically detectable alteration of normal cell morphology; format: cell-based; details: chlorocebus sabaeus; procedure, shortened: as §1
Sindbis virus = test: Antiviral activity against Sindbis virus infected in african green monkey Vero cells assessed as inhibition of virus-induced cytopathogenicity after 4 days; format: functional, organism-based; details: 96 h
Procedure, shortened: (§2)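 Confluent HEL, Vero or HeLa monolayers were inoculated with 100 CCID50 of virus in the presence of varying concentrations of compound. Cytopathicity was scored when it reached completion in untreated, virus-infected control cultures.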

Coxsackievirus B4 [4] = test: Antiviral activity against Coxsackie virus B4 infected in african green monkey Vero cells assessed as inhibition of virus-induced cytopathogenicity after 4 days; format: functional, organism-based; details: Enterovirus B, 96 h; procedure, shortened: as §2
Punta Toro virus = test: Antiviral activity against Punta Toro virus infected in african green monkey Vero cells assessed as inhibition of virus-induced cytopathogenicity after 4 days; format: functional, organism-based; details: 96 h; procedure, shortened: as §2
Human alphaherpesvirus 1 [5] = test: Antiviral activity against HSV1 KOS infected in HEL cells assessed as inhibition of virus-induced cytopathogenicity after 4 days; format: functional, organism-based; details: Human alphaherpesvirus 1, KOS, 96 h
Procedure, shortened: (§3)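 Confluent HEL or HeLa monolayers infected with 100 CCID50 of virus in the presence of varying compound concentrations.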

Human alphaherpesvirus 2 = test: Antiviral activity against HSV2 G infected in HEL cells assessed as inhibition of virus-induced cytopathogenicity after 4 days; format: functional, organism-based; details: Human alphaherpesvirus 2, strain G, 96 h; procedure, shortened: as §2
Human alphaherpesvirus 1 [6] = test: Antiviral activity against thymidine kinase-deficient acyclovir-resistant HSV1 KOS infected in HEL cells assessed as inhibition of virus-induced cytopathogenicity after 4 days; format: functional, organism-based; details: Human alphaherpesvirus 1, KOS, 96 h; procedure, shortened: as §3
[7] = Cytotoxicity against human HEL cells assessed as minimum compound concentration required to causes microscopically detectable alteration of normal cell morphology; format: cell-based; procedure, shortened: as §1
[8] = Cytotoxicity against human HeLa cells assessed as minimum compound concentration required to causes microscopically detectable alteration of normal cell morphology; format: cell-based; procedure, shortened: as §1
[9] = tested on: Vesicular stomatitis virus; test: Antiviral activity against Vesicular stomatitis virus infected in HeLa cells assessed as inhibition of virus-induced cytopathogenicity after 4 days; format: functional, organism-based; details: 96 h; procedure, shortened: as §3
Coxsackievirus B4 [10] = test: Antiviral activity against Coxsackie virus B4 infected in human HeLa cells assessed as inhibition of virus-induced cytopathogenicity after 4 days; format: functional, organism-based; details: Enterovirus B, 96 h; procedure, shortened: as §2
Influenza A virus [11] = test: Antiviral activity against Influenza A virus H1N1 infected in MDCK cells assessed as reduction visual scoring of virus-induced cytopathogenicity after 4 days; format: functional, organism-based; details: 96 h
Procedure, shortened: (§4)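 MDCK monolayers infected with 100 CCID50 of influenza A (H1N1 or H3N2) or influenza B, with varying compound concentrations. Cytopathicity read when untreated infected controls reached complete CPE.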

Influenza B virus = test: Antiviral activity against Influenza B virus infected in MDCK cells assessed as reduction visual scoring of virus-induced cytopathogenicity after 4 days; format: functional, organism-based; details: 96 h; procedure, shortened: as §4
Influenza A virus [12] = test: Antiviral activity against Influenza A virus H1N1 infected in MDCK cells assessed as inhibition of virus-induced cytopathogenicity after 4 days by colorimetric formazan-based MTS assay; format: functional, organism-based; details: 96 h
Influenza A virus [13] = test: Antiviral activity against Influenza A virus H3N2 infected in MDCK cells assessed as inhibition of virus-induced cytopathogenicity after 4 days by colorimetric formazan-based MTS assay; format: functional, organism-based; details: 96 h
Human betaherpesvirus 5 = test: Antiviral activity against Cytomegalovirus AD-169 infected in HEL cells assessed as inhibition of virus plaque formation after 4 days; format: functional, organism-based; details: Human betaherpesvirus 5, AD169, HEL, 96 h
HeLa = test: Cytotoxicity against human HeLa cells assessed as cell viability by colorimetric formazan-based MTS assay
Human alphaherpesvirus 3 [14] = test: Antiviral activity against […] expressing thymidine kinase infected in HEL cells assessed as reduction of virus plaque formation after 4 days; format: functional, cell-based; details: Human alphaherpesvirus 3, strain Oka vaccine, 96 h
Human alphaherpesvirus 3 [15] = test: Antiviral activity against thymidine kinase-deficient […] infected in HEL cells assessed as reduction of virus plaque formation after 4 days; format: functional, organism-based; details: Human alphaherpesvirus 3, 07-1, HEL, 96 h
[16] = Cytotoxicity against cat CRFK cells assessed as cell viability by colorimetric formazan-based MTS assay; design: species or system Felis catus; details: crfk
[17] = tested on: Feline infectious peritonitis virus; test: Antiviral activity against FIPV infected in cat CRFK cells assessed as inhibition of virus-induced cytopathic effect after 4 days by colorimetric formazan-based MTS assay; format: functional, cell-based; details: Alphacoronavirus 1, CRFK, 96 h
Felid alphaherpesvirus 1 = test: Antiviral activity against Feline herpesvirus infected in cat CRFK cells assessed as inhibition of virus-induced cytopathic effect after 4 days by colorimetric formazan-based MTS assay; format: functional, organism-based; details: Felid alphaherpesvirus 1, CRFK, 96 h
Heme [18] = test: Binding affinity to monomeric heme in HEPES buffer at pH 5.6 by spectrophotometric analysis
Heme [19] = test: Binding affinity to monomeric heme in HEPES buffer at pH 7.5 by spectrophotometric analysis
Procedure, shortened: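 Monomeric hemin (2.4 μM, 40% DMSO in water) was titrated with compound (0–70 μM) added from DMSO stocks, with absorbance read at 402 nm after each addition. Buffer was HEPES (pH 7.4) for the neutral condition and MES ([…]) for the pH 5.6 condition. Stoichiometry was by Job's method and log K by HypSpec fitting.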

mu-oxodimeric heme = test: Binding affinity to mu-oxo heme in HEPES buffer at pH 5.8 by UV-visible spectrophotometry analysis
[20] = Inhibition of beta-hematin formation assessed as Ferriprotoporphyrin IX biomineralisation at 1 mg/ml after 24 hrs; format: functional
Procedure, shortened: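 Hemin chloride (0.5 mg/ml in DMSO) mixed with 0.5 M sodium acetate buffer pH 4.4 and drug or solvent control, incubated 37 °C for 24 h. Pellet washed with DMSO to remove unreacted hemin, dissolved in 0.1 N NaOH, absorbance read at 405 nm; percent inhibition relative to control. Highest concentration tested 1 mg/ml.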

Nucleic Acid [21] = test: Binding affinity to calf thymus DNA assessed as melting temperature; format: nucleic-acid assay; details: Bos taurus
Procedure, shortened: (§5)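 CT DNA (151 μM NP) was heated with or without compound at a 5:1 DNA:drug ratio in 40% DMSO/TE buffer pH 7.4 with 0.5 mM NaCl. Absorbance at 260 nm was followed with a 0.5 °C/min ramp to obtain Tm.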

Nucleic Acid [22] = test: Binding affinity to calf thymus DNA assessed as change in melting temperature; format: nucleic-acid assay; details: Bos taurus; procedure, shortened: as §5

CCOC(=O)c1c(C)nc(NCCCCNc2ccnc3cc(Cl)ccc23)nc1-c1ccccc1
IC50 (Plasmodium falciparum): 0.202 µM | CC50 (MDCK): 0.9 µM | MCC [1]: 800 nM | Ratio CC50/IC50 [2]: 34.41 | MCC [3]: > 100 µM | EC50 (Sindbis virus): > 100 µM | EC50 (Coxsackievirus B4 [4]): > 100 µM | EC50 (Punta Toro virus): > 100 µM | EC50 (Human alphaherpesvirus 1 [5]): > 100 µM | EC50 (Human alphaherpesvirus 2): > 100 µM | EC50 (Human alphaherpesvirus 1 [6]): > 100 µM | MCC [7]: > 20 µM | MCC [8]: > 100 µM | EC50 [9]: > 100 µM | EC50 (Coxsackievirus B4 [10]): > 100 µM | EC50 (Influenza A virus [11]): > 0.16 µM | EC50 (Influenza B virus): > 0.16 µM | EC50 (Influenza A virus [12]): > 0.16 µM | EC50 (Influenza A virus [13]): > 0.16 µM | EC50 (Human betaherpesvirus 5): 2 µM | CC50 (HeLa): 1.84 µM | EC50 (Human alphaherpesvirus 3 [14]): 4 µM | EC50 (Human alphaherpesvirus 3 [15]): > 20 µM | CC50 [16]: 13.9 µM | EC50 [17]: > 4 µM | EC50 (Felid alphaherpesvirus 1): > 4 µM | log Ks (Heme [18]): 5.28 | log Ks (Heme [19]): 6.02 | log Ks (mu-oxodimeric heme): 6.09 | inhibition [20]: 100% | Tm (Nucleic Acid [21]): 63 °C | ΔTm (Nucleic Acid [22]): 3 °C

Cc1nc(NCCCCNc2ccnc3cc(Cl)ccc23)nc(-c2ccccc2[N+](=O)[O-])c1C(=O)OC(C)C
IC50 (Plasmodium falciparum): 0.0182 µM | CC50 (MDCK): 2.3 µM | MCC [1]: 4000 nM | Ratio CC50/IC50 [2]: 638 | MCC [3]: 100 µM | EC50 (Sindbis virus): > 20 µM | EC50 (Coxsackievirus B4 [4]): > 20 µM | EC50 (Punta Toro virus): > 20 µM | EC50 (Human alphaherpesvirus 1 [5]): > 4 µM | EC50 (Human alphaherpesvirus 2): > 4 µM | EC50 (Human alphaherpesvirus 1 [6]): > 4 µM | MCC [7]: 20 µM | MCC [8]: 100 µM | EC50 [9]: > 20 µM | EC50 (Coxsackievirus B4 [10]): > 20 µM | EC50 (Influenza A virus [11]): > 0.8 µM | EC50 (Influenza B virus): > 0.8 µM | EC50 (Influenza A virus [12]): > 0.8 µM | EC50 (Influenza A virus [13]): > 0.8 µM | EC50 (Human betaherpesvirus 5): > 4 µM | CC50 (HeLa): 4.4 µM | EC50 (Human alphaherpesvirus 3 [14]): 4 µM | EC50 (Human alphaherpesvirus 3 [15]): > 4 µM | CC50 [16]: 27.2 µM | EC50 [17]: > 20 µM | EC50 (Felid alphaherpesvirus 1): > 20 µM | log Ks (Heme [18]): 4.97 | log Ks (Heme [19]): 5.08 | log Ks (mu-oxodimeric heme): 6.31 | inhibition [20]: 100% | Tm (Nucleic Acid [21]): 62.5 °C | ΔTm (Nucleic Acid [22]): 2.5 °C
